The target in data set [1] is Phosphatidylinositol 4,5-bisphosphate 3-kinase catalytic subunit alpha isoform (Homo sapiens, UniProt P42336). Description: Inhibition of recombinant PI3K p110alpha using L-alpha-phosphatidylinositol as substrate and [gamma33P]ATP after 60 mins by thin layer chromatographic technique. The method in brief:
(§1)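 In-house recombinant enzyme (0.1 µg) with L-α-phosphatidylinositol in 40 mM Tris-HCl pH 7.4, 200 mM NaCl, 1 mM EDTA; DMSO 1% final. Started with 5 mM MgCl₂, 100 µM ATP plus [γ-³³P]ATP; 1 h at room temperature, stopped with 1 M HCl. Lipids extracted, separated by TLC, phosphorimaged. Nine inhibitor concentrations; two experiments, IC50 averaged.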

In data set [2] the target is Phosphatidylinositol 4,5-bisphosphate 3-kinase catalytic subunit beta isoform (Homo sapiens, UniProt P42338). The data set is described as follows: Inhibition of recombinant PI3K p110beta using L-alpha-phosphatidylinositol as substrate and [gamma33P]ATP after 60 mins by thin layer chromatographic technique. The method in brief: as §1
Data set [3] has as its target T1, Phosphatidylinositol 4,5-bisphosphate 3-kinase catalytic subunit delta isoform (Homo sapiens, UniProt O00329).
T1 sequence (O00329 whole entry): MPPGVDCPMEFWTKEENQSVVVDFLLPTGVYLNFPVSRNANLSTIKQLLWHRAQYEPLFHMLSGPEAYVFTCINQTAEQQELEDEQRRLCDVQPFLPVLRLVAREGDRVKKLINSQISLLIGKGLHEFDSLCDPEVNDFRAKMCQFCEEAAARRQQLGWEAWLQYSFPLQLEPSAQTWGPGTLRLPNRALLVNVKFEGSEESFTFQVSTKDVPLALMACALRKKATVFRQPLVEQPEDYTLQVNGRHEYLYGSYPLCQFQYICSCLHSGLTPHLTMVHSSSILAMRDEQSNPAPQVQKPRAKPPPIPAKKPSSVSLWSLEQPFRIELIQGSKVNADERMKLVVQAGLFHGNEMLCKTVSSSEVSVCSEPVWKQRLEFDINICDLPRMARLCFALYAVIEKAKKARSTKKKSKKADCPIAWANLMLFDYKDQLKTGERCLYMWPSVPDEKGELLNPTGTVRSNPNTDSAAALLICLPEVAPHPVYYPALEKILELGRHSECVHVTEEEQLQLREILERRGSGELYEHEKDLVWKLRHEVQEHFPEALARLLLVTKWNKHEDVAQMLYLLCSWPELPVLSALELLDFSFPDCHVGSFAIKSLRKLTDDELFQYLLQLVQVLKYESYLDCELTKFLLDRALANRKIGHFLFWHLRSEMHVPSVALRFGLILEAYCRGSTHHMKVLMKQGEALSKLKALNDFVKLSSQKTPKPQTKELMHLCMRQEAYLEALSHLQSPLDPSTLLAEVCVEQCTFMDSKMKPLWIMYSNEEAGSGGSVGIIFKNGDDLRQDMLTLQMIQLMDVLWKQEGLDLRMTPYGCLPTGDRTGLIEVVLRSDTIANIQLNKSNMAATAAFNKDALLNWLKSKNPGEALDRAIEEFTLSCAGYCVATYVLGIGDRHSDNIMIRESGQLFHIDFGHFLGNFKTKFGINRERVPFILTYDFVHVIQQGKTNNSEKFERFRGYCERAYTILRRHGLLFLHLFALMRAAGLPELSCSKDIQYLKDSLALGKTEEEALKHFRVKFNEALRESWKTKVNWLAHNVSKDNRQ
The data set is described as follows: Inhibition of recombinant PI3K p110delta using L-alpha-phosphatidylinositol as substrate and [gamma33P]ATP after 60 mins by thin layer chromatographic technique. The method in brief:
as §1

Data set [4] is described as follows: Cytotoxicity against human NZB5 cells assessed as inhibition of [3H]thymidine incorporation measured after 5 days. It is filed as functional, cell-based. The method in brief:
(§2)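 Early-passage lines grown in α-MEM with insulin, transferrin, selenite and 5% FBS. Wells seeded with 1000 cells; inhibitor in dilution steps up to a maximum of 20. Five days under 5% O₂/5% CO₂/90% N₂, ³H-thymidine added for the last 6 h. Duplicates per dose; fit y = y₀ + ae^−bx; IC50 = 50% reduction in incorporation.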

A short description of data set [5]: Cytotoxicity against human NZOV9 cells harboring PI3K p110alpha Y1021C mutant assessed as inhibition of [3H]thymidine incorporation measured after 5 days. It is filed as functional, cell-based. The method in brief:
as §2
(Dividing cells build labelled thymidine or BrdU into new DNA.)

Data set [6] is described as follows: Aqueous solubility of the compound. It is filed as physicochemical. Particulars: water. The method in brief: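 Solid mixed with water to make 2 mM, sonicated 15 min, centrifuged 13000 rpm for 6 min. Clear supernatant diluted 2-fold with water, recentrifuged and injected on HPLC. Peak area compared with a DMSO standard solution of the compound, correcting for dilution and injection volume.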

The next data set deals with HCT-116. Description: Antitumor activity against human HCT116 cells xenografted in Rag1 knockout mouse assessed as tumor growth delay at 20 mg/kg, ip QD measured on day 10 relative to untreated control. The class given is functional. Particulars: route intraperitoneal. The method in brief: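 Male Rag1−/− mice (age-matched, SPF) inoculated s.c. with 5 × 10⁶ HCT-116 cells in PBS. Dosing started at ~150 mm³ tumours: q.d. i.p. in 7.5% DMSO, 42.5% PEG-400, 20% 2-hydroxypropyl-β-cyclodextrin, 30% water; controls received vehicle. Volume = (L × w²) × π/6, measured three times weekly; bodyweight daily. Treatment stopped if mean weight loss >15%; 1-way ANOVA with Holm–Sidak.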
(In general: In xenograft studies the graft and the host belong to different species.)

Values after ≈ are worked out from the molar mass of the structure shown.

Sequence of Phosphatidylinositol 4,5-bisphosphate 3-kinase catalytic subunit beta isoform (P42338 whole entry, canonical isoform): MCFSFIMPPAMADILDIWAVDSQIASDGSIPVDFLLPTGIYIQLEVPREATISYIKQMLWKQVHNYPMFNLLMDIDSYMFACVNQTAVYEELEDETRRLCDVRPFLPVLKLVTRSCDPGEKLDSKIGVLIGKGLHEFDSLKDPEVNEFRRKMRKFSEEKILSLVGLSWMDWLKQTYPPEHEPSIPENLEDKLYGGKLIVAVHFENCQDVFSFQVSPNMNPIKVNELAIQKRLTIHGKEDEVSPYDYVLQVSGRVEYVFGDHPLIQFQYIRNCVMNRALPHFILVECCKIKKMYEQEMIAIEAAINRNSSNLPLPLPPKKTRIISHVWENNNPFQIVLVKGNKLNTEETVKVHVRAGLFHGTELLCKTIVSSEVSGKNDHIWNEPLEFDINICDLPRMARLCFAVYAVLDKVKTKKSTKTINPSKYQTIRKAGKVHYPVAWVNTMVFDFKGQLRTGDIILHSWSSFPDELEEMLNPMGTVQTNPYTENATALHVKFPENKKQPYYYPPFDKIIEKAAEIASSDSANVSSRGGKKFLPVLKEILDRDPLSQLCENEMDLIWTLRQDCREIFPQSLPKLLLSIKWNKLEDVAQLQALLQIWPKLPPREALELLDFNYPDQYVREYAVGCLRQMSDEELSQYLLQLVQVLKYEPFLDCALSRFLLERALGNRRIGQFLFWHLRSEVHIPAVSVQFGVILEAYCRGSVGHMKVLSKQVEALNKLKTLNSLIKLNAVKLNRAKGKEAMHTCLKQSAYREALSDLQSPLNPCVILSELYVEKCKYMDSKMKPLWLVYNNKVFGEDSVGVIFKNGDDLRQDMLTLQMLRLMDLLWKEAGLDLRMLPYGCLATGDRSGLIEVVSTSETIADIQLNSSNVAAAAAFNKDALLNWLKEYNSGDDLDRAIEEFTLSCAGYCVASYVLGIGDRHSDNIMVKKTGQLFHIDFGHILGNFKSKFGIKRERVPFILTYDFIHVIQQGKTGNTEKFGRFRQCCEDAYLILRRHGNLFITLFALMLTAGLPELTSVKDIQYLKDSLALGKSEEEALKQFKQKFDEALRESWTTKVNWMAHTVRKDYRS
Sequence of Phosphatidylinositol 4,5-bisphosphate 3-kinase catalytic subunit alpha isoform (P42336 whole entry, canonical isoform): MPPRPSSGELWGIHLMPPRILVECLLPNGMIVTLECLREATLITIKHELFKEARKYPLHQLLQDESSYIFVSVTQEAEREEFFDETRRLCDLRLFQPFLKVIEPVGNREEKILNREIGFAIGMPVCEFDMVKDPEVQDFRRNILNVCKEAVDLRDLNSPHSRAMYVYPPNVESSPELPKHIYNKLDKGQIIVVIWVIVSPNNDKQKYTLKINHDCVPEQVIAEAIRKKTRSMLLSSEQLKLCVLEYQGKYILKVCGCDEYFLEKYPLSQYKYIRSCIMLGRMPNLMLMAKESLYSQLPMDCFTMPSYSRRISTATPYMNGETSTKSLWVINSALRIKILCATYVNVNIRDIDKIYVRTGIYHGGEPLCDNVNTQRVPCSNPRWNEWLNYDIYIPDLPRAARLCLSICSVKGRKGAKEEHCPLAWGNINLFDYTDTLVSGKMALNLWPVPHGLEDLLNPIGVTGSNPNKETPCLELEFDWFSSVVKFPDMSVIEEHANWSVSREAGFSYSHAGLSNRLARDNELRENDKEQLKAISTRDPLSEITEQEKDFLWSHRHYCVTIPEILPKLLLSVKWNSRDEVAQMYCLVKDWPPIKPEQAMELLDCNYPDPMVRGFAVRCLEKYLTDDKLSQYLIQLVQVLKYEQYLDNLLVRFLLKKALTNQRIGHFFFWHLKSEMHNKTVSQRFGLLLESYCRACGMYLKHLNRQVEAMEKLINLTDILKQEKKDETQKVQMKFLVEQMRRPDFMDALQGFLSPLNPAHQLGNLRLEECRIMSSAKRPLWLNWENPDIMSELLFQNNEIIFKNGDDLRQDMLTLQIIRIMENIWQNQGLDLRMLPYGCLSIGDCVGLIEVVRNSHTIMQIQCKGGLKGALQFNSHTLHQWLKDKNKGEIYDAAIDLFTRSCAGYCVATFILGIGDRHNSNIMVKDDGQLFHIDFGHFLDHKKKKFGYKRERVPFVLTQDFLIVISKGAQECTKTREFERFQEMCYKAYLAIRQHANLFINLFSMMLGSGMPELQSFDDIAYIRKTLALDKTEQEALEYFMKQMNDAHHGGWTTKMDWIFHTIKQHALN

Usually IC50 stands for the midpoint of a concentration-inhibition curve. Broadly, the solubility is the dissolved amount per volume that the medium holds. Lower therefore signals a poorly soluble substance. In the case of `COc1ccc([N+](=O)[O-])cc1S(=O)(=O)N(C)/N=C/c1cnn2ccc(C#N)cc12`, the IC50 in data set [1] is 0.8 nM; in data set [2], 63 nM; in data set [3], 22 nM; in data set [4] it was 90 nM; in data set [5] it was 50 nM. For the same compound, the concentration in solution in data set [6] (solubility) came to 0.2 µg/mL (≈ 0.483 µM).

On to `Cc1ccc([N+](=O)[O-])cc1S(=O)(=O)N(C)/N=C/c1cnn2ccc(C#N)cc12`, for which the half-inhibitory concentration (IC50) in data set [5] worked out at 1400 nM. The concentration in solution in data set [6] (solubility) was 0.1 µg/mL (≈ 0.251 µM). For the same compound, in the data set on HCT-116, the Activity came out at 21.2%.

In the case of `CN(C)c1ccc([N+](=O)[O-])cc1S(=O)(=O)N(C)/N=C/c1cnn2ccc(C#N)cc12`, the IC50 in data set [1] is 2.2 nM; in data set [2], 44 nM; in data set [3] it was 24 nM; in data set [4], 40 nM; in data set [5] it was 100 nM. In data set [6], this compound gave a solubility of 0.5 µg/mL (≈ 1.17 µM).

For the compound `Cc1ccc(C(F)(F)F)cc1S(=O)(=O)N(C)/N=C/c1cnn2ccc(C#N)cc12`, the IC50 in data set [1] is 21 nM; in data set [2], 60 nM; in data set [3], 35 nM; in data set [4], 980 nM; in data set [5], 1300 nM.

With `CCN(/N=C/c1cnn2ccc(C#N)cc12)S(=O)(=O)c1cc([N+](=O)[O-])ccc1C`, the IC50 in data set [1] turned out to be 0.5 nM; in data set [2] it was 62 nM; in data set [3], 9.3 nM; in data set [4], 30 nM; in data set [5], 90 nM. For the same compound, in data set [6], the solubility was 0.2 µg/mL (≈ 0.485 µM).

For the origin of these results see ChEMBL document CHEMBL1926530, “Novel pyrazolo[1,5-a]pyridines as p110α-selective PI3 kinase inhibitors: Exploring the benzenesulfonohydrazide SAR” (Bioorg Med Chem, 2012).
